Experimental data as given in ChEMBL document CHEMBL1126310, “Affinity probes for the avermectin binding proteins” (J Med Chem, 1992).
Converted amounts (≈) assume the structure as drawn.

Legend:
Type in all cases: functional
[1] = tested on: Caenorhabditis elegans; test: Compound was evaluated for the binding affinity for Caenorhabditis elegans avermectin using Caenorhabditis elegans membrane homogenates using [3H]IVM as radioligand
In short: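 C. elegans worms washed with 50 mM HEPES pH 7.4, homogenized; 1000g supernatant spun at 28 000g, pellet resuspended to about 12.5 μg protein/mL. Membranes (1.0 mL) incubated with [3H]-IVM (22,23-ditritioivermectin) at 22 °C for 45 min with and without analogs. Filtration over GF/B filters, rinse with cold HEPES containing 0.25% Triton X-100, scintillation counting; IC50 reported.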

[2] = tested on: Artemia salina; test: Compound was evaluated for the biological activity by (Artemia salina) brine shrimp immobilization assay
In short: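 Compounds dissolved at 1 mg/mL in acetonitrile, tested in duplicate as 2-fold serial dilutions in acetonitrile across a row. Brine shrimp added in 0.20 mL brine per well. Immobilization scored by microscope after 6 h at room temperature; IC100 reported.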

[3] = tested on: Caenorhabditis elegans; test: Compound was evaluated for the biological activity by Caenorhabditis elegans motility assay.
In short: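 About 100 worms per tube, rinsed and resuspended in Krebs bicarbonate buffer pH 7.4. Compounds in DMSO, final 1% DMSO in 500 μL. After 16 h at 22 °C, motility scored by microscope; percentage of immotile worms determined at several concentrations per compound.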

Row | Compound | IC50 ([1]; Caenorhabditis elegans, 45 min) [nM] | IC100 [2] [ng/mL] | EC50 ([3]; read-out: ED50 (the source's name)) [µg/mL] | IC50 [1] [nM] | ED50 [3] [µg/mL]
1 | CCC(C)[C@H]1O[C@]2(CC[C@@H]1C)C[C@@H]1C[C@@H](C/C=C(\C)C(OCOCCN3CC3)[C@@H](C)/C=C/C=C3\COC4[C@H](O)C(C)=C[C@@H](C(=O)O1)[C@]34O)O2 (stereo partly specified) | 5 | 3470 | 0.048 (≈ 0.07 µM) |  | 
2 | IVERMECTIN [listing 1 of 2 here] |  |  |  | 0.1 | 
3 | IVERMECTIN [listing 2 of 2 here] |  | 430 |  |  | 0.007
